Results of several laboratories.
Protocols differ between the studies behind these lines.

| Compound | test | system | conditions | quantity | result |
| --- | --- | --- | --- | --- | --- |
| CC[C@H](C)[C@H](NC(=O)[C@H](Cc1ccccc1)NC(=O)[C@H](Cc1ccc(O)cc1)NC(=O)[C@@H]1CCCN1C(=O)[C@@H](N)Cc1ccc(O)cc1)C(=O)N1CCC[C@H]1C(=O)N[C@@H](CC(C)C)C(=O)NCC(=O)N[C@H](CCCCN)C(=O)NCC(=O)N[C@@H](CCC(=O)O)C(=O)N[C@H](C(=O)N[C@@H](CC(N)=O)C(=O)N[C@@H](CC(C)C)[C@@H](O)CC(=O)N[C@H](C(=O)N[C@@H](C)C(=O)N[C@@H](CCC(=O)O)C(=O)N1CCC[C@@H]1C(=O)N[C@@H](CCCCNC(=O)CCC(=O)O[C@H]1CC[C@@]2(C)C(=CC[C@H]3[C@@H]4CC[C@H]([C@H](C)CCCC(C)C)[C@@]4(C)CC[C@@H]32)C1)C(N)=O)C(C)C)C(C)C |  | aqueous buffer | pH 6.5 | thermodynamic solubility | 11 µg/mL |
| Cn1nc(C(F)(F)F)cc1-c1ccc(OCc2ccc(Cl)cc2)c(-c2cc(C(F)(F)F)cc(C(F)(F)F)c2)c1O | general toxicity | CD-1 mouse | oral | MTD | 240 mg/kg/day |
| CC(C)S(=O)(=O)c1ccc(S(=O)(=O)N2CCC[C@@H](C(=O)N3CCC(F)(F)CC3)C2)cc1 | general toxicity | mouse | oral | MTD | 10 mg/kg |
| CCn1c(=O)c(-c2cc(NC(=O)Nc3ccccc3)c(F)cc2Br)cc2cnc(NC)cc21 |  | beagle dog, plasma | oral, 5 mg/kg, single dose | Tmax | 2.25 h |
| C[C@]12CCCN1CC1=NNC(=O)c3cc(F)cc4[nH]c2c1c34 |  | male Sprague-Dawley rat, brain | intravenous, 1 mg/kg | unbound tissue/plasma ratio | 0.134 |
| C=C1C[C@H](O)[C@H](Br)C(C)(C)[C@@]12CCC(C)=C(Cl)C2 | general toxicity | female CD-1 mouse | intraperitoneal, single dose | MTD | 65 mg/kg |
| N#C[C@@]1(c2ccc3c(N)ncnn23)O[C@H](CO)[C@@H](O)[C@H]1O |  | dog, plasma | intravenous, 2 mg/kg | MRT(0-inf) | 3.93 h |
| CC[C@H](C)[C@H](NC(=O)[C@H](Cc1ccccc1)NC(=O)[C@H](Cc1ccc(O)cc1)NC(=O)[C@@H]1CCCN1C(=O)[C@@H](N)Cc1ccc(O)cc1)C(=O)N1CCC[C@H]1C(=O)N[C@@H](CC(C)C)C(=O)NCC(=O)NCC(=O)N[C@H](CCCCN)C(=O)N[C@@H](CCC(=O)O)C(=O)N[C@H](C(=O)N[C@@H](CC(N)=O)C(=O)N[C@@H](CC(C)C)[C@@H](O)CC(=O)N[C@H](C(=O)N[C@@H](C)C(=O)N[C@@H](CCC(=O)O)C(=O)N1CCC[C@@H]1C(=O)N[C@@H](CCCCNC(=O)CCC(=O)O[C@H]1CC[C@@]2(C)C(=CC[C@H]3[C@@H]4CC[C@H]([C@H](C)CCCC(C)C)[C@@]4(C)CC[C@@H]32)C1)C(N)=O)C(C)C)C(C)C |  | aqueous buffer | pH 6.5 | thermodynamic solubility | < 1 µg/mL |
| CC[C@@H]1CN(C(=O)NCC(F)(F)F)C[C@@H]1c1cnc2cnc3[nH]ccc3n12 |  | beagle dog, plasma | oral, 1 mg/kg, single dose | MRT(0-inf) | 11.6 h |
| O=C(NCCN1CCCC1)c1cc(-c2ccc(CN3CCOCC3)cc2)nc2ccc(F)cc12 |  | male beagle dog, blood | oral, 3 mg/kg | Tmax | 4 h |
| CC[C@H](C)[C@H](NC(=O)[C@H](Cc1ccccc1)NC(=O)[C@H](Cc1ccc(O)cc1)NC(=O)[C@@H]1CCCN1C(=O)[C@@H](N)Cc1ccc(O)cc1)C(=O)N[C@H](CCCCN)C(=O)N[C@@H](CC(C)C)C(=O)NCC(=O)N[C@H](CCCCN)C(=O)NCC(=O)N[C@@H](CCC(=O)O)C(=O)N[C@H](C(=O)N[C@@H](CC(N)=O)C(=O)N[C@@H](CC(C)C)[C@@H](O)CC(=O)N[C@H](C(=O)N[C@@H](C)C(=O)N[C@@H](CCC(=O)O)C(=O)N1CCC[C@@H]1C(=O)N[C@@H](CCCCNC(=O)CCC(=O)O[C@H]1CC[C@@]2(C)C(=CC[C@H]3[C@@H]4CC[C@H]([C@H](C)CCCC(C)C)[C@@]4(C)CC[C@@H]32)C1)C(N)=O)C(C)C)C(C)C |  | aqueous buffer | pH 6.5 | thermodynamic solubility | 55 µg/mL |
| CC[C@H](C)[C@H](NC(=O)[C@H](CO)NC(=O)[C@H](CCCNC(=N)N)NC(C)=O)C(=O)N[C@H]1CSSC[C@@H](C(=O)N[C@H](C(N)=O)[C@@H](C)O)NC(=O)[C@H](CCCNC(=N)N)NC(=O)[C@H](Cc2c[nH]cn2)NC(=O)[C@H](C)NC(=O)CNC(=O)[C@H](Cc2c[nH]c3ccccc23)NC(=O)[C@H](CC(=O)O)NC(=O)[C@H](CCC(N)=O)NC(=O)[C@H](Cc2cn(C)c3ccccc23)NC(=O)[C@H](C(C)C)NC1=O | absorbance | water |  | thermodynamic solubility | > 500 µM |
| Cc1cc(Nc2ccc(S(F)(F)(F)(F)F)cc2)n2nc(C(C)(F)F)nc2n1 | general toxicity | mouse | oral, multiple doses | MTD | > 200 mg/kg |
| CCCC(CCC)C(=O)OCC1(CO)C/C(=C\c2ccc(C(F)(F)F)cc2)C(=O)O1 (centres unmarked) | general toxicity | nude mouse | intraperitoneal | MTD | 12 mg/kg/day |
